PAFAH1B2 inh: PAFAH1B2 (human) inhibition; recombinant PAFAH1B2, FP-rhodamine activity probe, fluorescence polarization; inhibition, % at 3.39 µM; P68402; actives 1.2% (n = 340,000);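 active = inhibition above the mean of all tested compounds plus 3 SD, cut at about 24% in these data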
PAFAH1B3 inh: inhibitors of human PAFAH1B3. Q15102. recombinant PAFAH1B3, FP-rhodamine probe, fluorescence polarization. inhibition, % at 3.39 µM. actives 0.28% (n = 340,000). AID 492972;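 active = inhibition above the screen-wide average of all tested compounds plus 3 SD, cut at about 25% in these data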
HTRA1 inhibitor: HTRA1 (human) protease inhibition | Q92743 | recombinant HTRA1, FP-rhodamine activity-based probe, fluorescence polarization | inhibition, % at 5.96 µM | actives 0.5% (n = 340,000) | AID 504803; in the data active = inhibition above about 36%
pPAFAH inh: pPAFAH (human) enzyme inhibition | Q13093 | recombinant pPAFAH, FP-rhodamine probe fluorescence polarization | inhibition, % at 3.39 µM | actives 1.5% (n = 330,000) | AID 463082;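 active = inhibition above the mean inhibition across the screen plus 3 SD, cut at about 25% in these data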;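 note: inhibitors block binding of the rhodamine activity-based probe so polarization drops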
Target sequence (Q13093 whole entry, looked up): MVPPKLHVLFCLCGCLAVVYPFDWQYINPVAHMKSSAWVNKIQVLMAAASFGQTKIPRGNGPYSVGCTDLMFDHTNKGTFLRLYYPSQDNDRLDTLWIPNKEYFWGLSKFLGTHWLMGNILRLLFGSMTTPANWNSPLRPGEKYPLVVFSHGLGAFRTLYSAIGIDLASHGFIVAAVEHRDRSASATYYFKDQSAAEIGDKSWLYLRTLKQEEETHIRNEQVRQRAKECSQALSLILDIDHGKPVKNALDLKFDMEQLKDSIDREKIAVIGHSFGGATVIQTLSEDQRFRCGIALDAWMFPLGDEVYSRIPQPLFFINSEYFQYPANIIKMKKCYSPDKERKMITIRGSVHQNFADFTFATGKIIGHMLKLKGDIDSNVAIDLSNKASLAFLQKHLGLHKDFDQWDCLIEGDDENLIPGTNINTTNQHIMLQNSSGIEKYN
ABHD4 inh: inhibitors of mouse ABHD4; Q8VD66; purified mABHD4, FP-Rh probe fluorescence polarization; inhibition, % at 8.92 µM; actives 0.54% (n = 370,000);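 active = inhibition exceeding the mean over every tested compound plus 3 SD, cut at about 30% in these data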
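Doses – 8.92 µM, single dose · Material – wild-type mouse ABHD4 protein · Replication – single well per compound (singlicate) · Measure – percent inhibition of probe binding, normalized to plate controls · Schedule – 45 min compound pre-incubation plus 60 min probe step, 25 °C · Detection – fluorescence polarization with parallel and perpendicular emission, 525/598 nm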
PAFAH2 FP inh: inhibitors of human PAFAH2 | recombinant PAFAH2, FP-rhodamine activity probe, fluorescence polarization | actives 0.99% (n = 340,000) | inhibition, % at 3.39 µM | Q99487 | AID 492956;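 active = inhibition above the mean over all tested compounds plus 3 SD, cut at about 30% in these data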;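 note: inhibitors block probe labeling of enzyme so polarization drops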
HTRA1 conf: HTRA1 (human) inhibition, confirmation | shares compounds with HTRA1 inhibitor | recombinant HTRA1, FP-rhodamine activity-based probe, fluorescence polarization | inhibition, % at 5.96 µM | actives 66% (n = 1,600);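 active = mean inhibition over three repeats above a set limit taken from the earlier primary screen, cut at about 37% in these data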;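 note: inhibitors block probe binding so polarization drops and inhibition rises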
ABHD4 confirm: ABHD4 (mouse) inhibition, FP confirmation; actives 55% (n = 1,800); shares compounds with ABHD4 inh; AID 720658; inhibition, % at 8.92 µM; purified mABHD4, FP-Rh probe fluorescence polarization;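 active = mean inhibition across replicates above the hit cutoff set in the primary screen, cut at about 30% in these data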
Numbers stand for hits; n = inactive; x = no result shown. Shown are actives, neighbours in structure and some others; about 2.8% of the full set was active somewhere.

SMILES	PAFAH1B2 inh	PAFAH1B3 inh	HTRA1 inhibitor	pPAFAH inh	ABHD4 inh	PAFAH2 FP inh	HTRA1 conf	ABHD4 confirm
O=[N+]([O-])c1ccccc1C1Nc2cccc3cccc(c23)N1	n	n	51	n	53	n	n	55
CCCCCCCCCCCCCCCC[n+]1ccc(C(N)=O)cc1	n	n	73	n	41	n	76	88
CC(=O)N(c1ccccc1)C1CCCC1	n	n	n	n	n	n	x	x
O=C(C#Cc1ccccc1)Nc1ccccc1F	n	n	n	n	n	n	x	x
O=C(Nc1ccccc1)N(CCc1nc2ccccc2[nH]1)C1CCCC1	n	n	n	n	n	n	x	x
Cc1ccc(Cl)cc1NC(=O)c1ccc(NC(=O)CCC(=O)O)cc1	n	n	n	n	n	n	x	x
O=[N+]([O-])c1cc(/C=N\Nc2nc(-c3ccccc3)cs2)ccc1O	n	n	47	31	42	32	50	61
CN1C(=O)c2cc(NC(=O)Nc3ccccc3)ccc2OC[C@H]2O[C@@H](CC(=O)NCc3ccc(-c4ccccc4)cc3)CC[C@@H]21	x	x	x	x	n	x	x	x
CCOC(=O)c1ccc2c(c1)C1C=CCC1C(C(=O)OCC)N2 (stereo unspecified)	n	n	44	28	35	n	54	45
CCCCCCCCCCCCCCCC[n+]1cccc(C(=O)N(CC)CC)c1	n	n	58	32	43	n	65	48
O=C(C[C@H]1C/C=C\C[C@@H](Cc2ccc(F)cc2)C(=O)O[C@@H](c2ccccc2)CNC1=O)NCCO	n	n	n	n	n	n	x	x
NC(=O)NC(=O)C(Nc1ccc(N2CCCCC2)cc1)c1ccccc1 (stereo unspecified)	n	n	52	n	40	n	n	n
CCOc1ccccc1N1C(=O)CC(Nc2ccc(N3CCOCC3)cc2)C1=O (stereo unspecified)	n	n	44	n	46	n	n	n
COC(=O)[C@]12C[C@H](CC(=O)N3CCN(C(=O)C4CC4)CC3)C(=O)N(Cc3ccc(Cl)cc3Cl)C1=C[C@H](COCc1ccccc1)O[C@@H]2C	x	x	x	x	n	x	x	x
CC(=O)C[C@@H](O)CC(=O)[C@@H]1OC(=O)CCCCCCCc2ccccc21	n	n	n	n	n	n	x	x
CC(=O)C1C(=O)c2c(cccc2[N+](=O)[O-])C1=Nc1ccc(S(N)(=O)=O)cc1 (stereo unspecified)	n	35	39	25	38	39	n	34
O=C(Cc1ccc(Cl)cc1)N/N=C/c1ccc(O)c(O)c1	x	x	63	x	33	x	68	n
CNCc1ccccc1Sc1ccc(O)c(O)c1	n	n	62	n	35	n	57	50
Cc1ccccc1N1CCN(C(=O)CCn2nnc3ccccc32)CC1	x	x	x	x	n	x	x	x
COC(=O)[C@]12C[C@H](CC(=O)NCCC(C)C)C(=O)N(Cc3ccco3)C1=C[C@H](COCc1ccccc1)O[C@@H]2C	x	x	x	x	n	x	x	x
Cn1cccc1C(=O)N1CCN(S(=O)(=O)c2ccccc2F)CC1	x	x	x	x	n	x	x	x
CCCCNC(=O)C[C@@H]1C(=O)N(Cc2ccc(OC)cc2)C2=CCN(C(=O)OC(C)(C)C)C[C@]21C(=O)OCC	x	x	x	x	n	x	x	x
C[C@@H]1COc2cccc(F)c2S(=O)(=O)N1C	x	x	x	x	n	x	x	x
Cc1cc(C(=O)COc2cccc3cccnc23)c(C)n1C	n	n	80	26	74	n	n	n
COC(=O)[C@H](C)NC(=O)[C@@H]1CCCN1C(=O)CNP(=O)(OCc1ccccc1)OCc1ccccc1	x	x	x	x	n	x	x	x
SMILES	PAFAH1B2 inh	PAFAH1B3 inh	HTRA1 inhibitor	pPAFAH inh	ABHD4 inh	PAFAH2 FP inh	HTRA1 conf	ABHD4 confirm
CCn1cc(CCC(=O)Nc2ccc(Oc3cccnc3)cc2)c2ccccc21	x	x	x	x	n	x	x	x
CCCCN1CCS(=O)(=O)N(Cc2cn(Cc3cccc(Cl)c3)nn2)C(C(=O)OC)C1 (stereo unspecified)	x	x	x	x	n	x	x	x
CN(C)c1ccc(N/C=C/C(=O)c2ccco2)cc1	n	n	47	28	44	n	n	n
COc1ccc(OC)c(NC(=O)CSc2nncc3ccc(OC)c(OC)c23)c1	n	n	44	n	43	n	n	32
CC(C)CNC(=O)COC(=O)c1cc(Cl)cc(Cl)c1N	n	n	n	n	n	n	x	x
CN(Cc1ccccc1)S(=O)(=O)c1cccc(C(=O)OCc2ccccc2Cl)c1	x	x	x	x	n	x	x	x
Cc1cc(NC(=O)c2ccc(Cl)cc2)c(C)cc1O	n	n	n	n	n	n	x	x
COc1ccccc1N1C(=O)CC(Nc2ccc(N3CCOCC3)cc2)C1=O (stereo unspecified)	n	n	44	n	46	n	n	n
Cc1ccc2c(c1)C(CS(=O)(=O)NCCc1ccccc1)NC2 (stereo unspecified)	x	x	x	x	n	x	x	x
Cc1ccc(NC(=O)NNC(=O)c2cc3ccccc3cc2O)cc1C	n	n	n	n	n	n	x	x
COCCCN1C(=O)[C@H](CC(=O)N2CCC(c3ccccc3)CC2)[C@]2(C(=O)OC)CCCCC=C12	x	x	x	x	n	x	x	x
CCCCCCCCCCCCCCCC[n+]1ccccc1	n	n	70	x	54	n	77	50
CC(C)(N[C@@H](Cc1c[nH]c2ccccc12)C(=O)NCCc1c[nH]c2ccccc12)C(=O)NC1CCCCC1	x	x	x	x	n	x	x	x
Cc1cc2nc3ccc(N(C)C)cc3nc2cc1N	31	32	66	32	57	46	60	n
COc1ccc(C)cc1N=Nc1ccc(O)c2ncccc12	n	n	86	x	36	n	64	39
Nc1ccc(N=Nc2ccccc2)c2cccnc12	n	n	43	28	30	n	44	55
COc1ccc(CC(=O)NC(C)CCc2ccccc2)cc1OC (stereo unspecified)	n	n	n	n	n	n	x	x
CN(Cc1cc(Cl)cc(Cl)c1O)Cc1c(O)ccc2ccccc12	n	n	52	x	30	n	62	n
O=C1c2ccccc2C(=O)c2c1cccc2N1CCCC1	n	n	45	n	33	n	49	57
Nc1cccc2c(O)cccc12	n	35	40	n	42	44	n	51
Oc1c(Br)cc(Br)cc1/C=N/NC(=S)N[C@H]1CC2C=CC1C2 (stereo partly specified)	n	n	57	46	38	57	63	43
O=C1c2ccccc2-c2onc3ccc(N4CCCC4)c1c23	77	74	91	x	99	88	n	70
C/C(N)=C(/C#N)C(=O)COC(=O)CCSc1ccccc1Cl	n	n	n	n	n	n	x	x
C=CCOc1c(Cl)cc(CNc2ccc(N(C)C)cc2)cc1OC	n	n	48	25	40	n	n	45
COc1ccc(C(=O)Nc2ccc(S(=O)(=O)N3CCCCC3)cc2)cc1OC	n	n	n	n	n	n	x	x
O=c1c(CO)cc(CO)cc(CO)c1O	n	n	n	n	n	n	x	x
